EBNA-1 inhibitor – blocks EBNA-1 binding to DNA. EBNA-1 DNA binding, fluorescence polarization. AID 1950. 300,000 tested, 0.34% active. inhibition, % at 14.8 µM; in the data active means inhibition above about 28%
ZTA counter – blocks Epstein-Barr virus ZTA, an EBNA-1 counter-screen; AID 2234; inhibition, % at 11 µM; 320,000 tested, 0.15% active; ZTA-DNA binding, fluorescence polarization; P03206; in the data active means inhibition above about 33%
Target sequence (P03206 whole entry, looked up): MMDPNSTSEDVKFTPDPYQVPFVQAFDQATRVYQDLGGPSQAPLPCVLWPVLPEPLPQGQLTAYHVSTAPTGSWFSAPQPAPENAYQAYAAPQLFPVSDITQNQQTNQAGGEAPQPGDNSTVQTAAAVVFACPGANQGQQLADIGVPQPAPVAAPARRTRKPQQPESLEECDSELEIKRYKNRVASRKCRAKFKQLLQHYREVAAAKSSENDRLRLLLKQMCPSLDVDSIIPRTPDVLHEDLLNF
SUMO HTRF inh – SUMOylation inhibition. AID 2006. 290,000 tested, 0.36% active. HTRF SUMOylation assay, SAE1/SAE2 + UBC9, in vitro. P63279. inhibition, % at 35 µM; in the data active means inhibition above about 50%, passing the limit was not always enough
Target sequence (P63279 whole entry, looked up): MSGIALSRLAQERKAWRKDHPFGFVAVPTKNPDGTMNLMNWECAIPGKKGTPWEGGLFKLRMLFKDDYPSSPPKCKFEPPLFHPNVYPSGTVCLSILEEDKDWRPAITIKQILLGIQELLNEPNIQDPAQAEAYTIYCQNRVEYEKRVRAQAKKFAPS
HCV core dimer – HCV core protein dimerization inhibition; TR-FRET GST/Flag-core106 dimerization, 1536-well; inhibition, % at 5 µM; 300,000 tested, 0.33% active;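 active means inhibition above the mean of all tested compounds plus 3 SD, set per screening campaign, cut at about 45% in these data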
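Material: Tagged HCV core106 pair (GST and Flag) | Amount: GST-core106 13.5 nM, Flag-core106 17 nM | Medium: KF-containing HEPES buffer, pH 7.45, DTT, CHAPS, BSA | Reagent: Eu donor and XL665 acceptor anti-tag antibodies | Schedule: 4 h at 22.5 °C | Technique: Time-resolved FRET, ex 340 nm, em 617 and 671 nm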
HCV NS3 hel inh – blocks Hepatitis C virus NS3 helicase unwinding; NS3 helicase DNA unwinding, Cy5 molecular beacon fluorescence; inhibition, % at 10.9 µM; 290,000 tested, 0.56% active; AID 1800;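 active means inhibition above the mean of all tested compounds plus 3 SD, set per campaign, cut at about 35% in these data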;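 further: 0% = DMSO wells and 100% = thioflavine S control wells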
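Assay system: hepatitis C virus NS3 helicase domain fragment enzyme. Also added: annealed dual-labelled DNA beacon duplex, ATP-started. Timing: 1 h reaction at 25 °C, ATP-initiated. Technique: Cy5 fluorescence at 0 and 60 min, beacon hairpin quenching. Evaluation: % inhibition of unwinding. Replication: one well per compound.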
NS3 helicase cf – HCV NS3 helicase inhibition, confirmation assay. shares compounds with HCV NS3 hel inh. 1,600 tested, 31% active. NS3 helicase DNA unwinding, Cy5 molecular beacon fluorescence. AID 1943. inhibition, % at 10.9 µM;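 active means inhibition above the mean of all tested compounds plus 3 SD, cutoff set per campaign, cut at about 36% in these data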
DNA FID counter – intercalator displacement, NS3 helicase counter-screen; shares compounds with HCV NS3 hel inh; DNA fluorescent intercalator displacement, fluorescence; inhibition, % at 7.9 µM; 1,600 tested, 4% active; AID 1945; in the data active means inhibition above about 37%;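 further: 0% = vehicle and 100% = reference compound; higher means more displacement of ethidium bromide from the DNA hairpin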
EBNA-1 confirm – EBNA-1 (EBV) inhibition, confirmation; shares compounds with EBNA-1 inhibitor; Recombinant EBNA-1 DBD, Cy5-DNA fluorescence polarization; inhibition, % at 14.8 µM; 830 tested, 35% active; AID 2292;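 active means mean inhibition across replicates above a set limit taken from the earlier primary screen, cut at about 28% in these data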;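 further: plate controls were EBNA-1 protein with DMSO for no effect and wells lacking EBNA-1 for full effect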
ZTA counter trip – blocks Epstein-Barr virus ZTA in triplicate, EBNA-1 counter-screen; AID 2328; shares compounds with EBNA-1 inhibitor; inhibition, % at 11.1 µM; Zta-ZRE DNA binding, Cy5 fluorescence polarization; 830 tested, under 10 active;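 active means mean inhibition over triplicates above a set limit taken from the primary EBNA-1 screen, cut at about 37% in these data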;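 further: purified full length Zta protein with Cy5 labeled ZRE DNA probe; 0% = Zta with DMSO and 100% = wells lacking Zta protein; inhibitors lower polarization by freeing the labeled DNA probe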
ZTA inh confirm – EBV ZTA DNA binding inhibition, confirmation | shares compounds with ZTA counter | Zta-ZRE DNA binding, fluorescence polarization | inhibition, % at 11.1 µM | 320 tested, 30% active;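 active means mean inhibition across triplicate runs above the hit threshold derived for the original primary screen, cut at about 33% in these data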;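 further: 0% = Zta with DMSO and 100% = wells lacking Zta protein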
EBNA-1 counter – counter-screen for ZTA inhibitors: EBNA-1 DNA binding inhibition | inhibition, % at 14.8 µM | 320 tested, under 10 active | shares compounds with ZTA counter | fluorescence polarization | AID 2362; call rule not given here
Starred values were filed as active, the others as inactive; / = no result shown. Most compounds without a hit are left out; they make up all but 1.4% or so of the library.

SMILES	EBNA-1 inhibitor	ZTA counter	SUMO HTRF inh	HCV core dimer	HCV NS3 hel inh	EBNA-1 confirm	ZTA counter trip	others
Cc1ccc(NC(=O)C(C)SCC(=O)Nc2ccc(F)cc2)cc1S(=O)(=O)N1CCOCC1 (stereo not drawn)	11	1	/	-1	/	/	/
Cc1cc(C)nc(OC(C(=O)O)C(OCCc2ccccc2)(c2ccccc2)c2ccccc2)n1 (stereo not drawn)	28*	2	21	25	37*	2	6	NS3 helicase cf=107*;DNA FID counter=8
CC(C(=O)O)N1C(=O)/C(=C/C=C/c2ccco2)SC1=S (stereo not drawn)	26	58*	84*	75*	51*	/	/	NS3 helicase cf=81*;DNA FID counter=2;ZTA inh confirm=73*;EBNA-1 counter=9
O=C(NC(=S)NCc1nc2ccccc2[nH]1)c1ccccc1F	-4	-12	0	1	6	/	/
CC1CC(C)CN(C2CCCCC2NS(=O)(=O)c2ccc(Cl)cc2)C1 (stereo not drawn)	17	7	-15	-1	-2	/	/
O=C(COC(=O)/C=C/c1ccccc1)Nc1cc(C(F)(F)F)ccc1N1CCOCC1	55*	-11	15	9	6	75*	-8
O=C(c1ccccc1)c1coc2c1C(=O)c1ccccc1C2=O	5	-22	39	1	11	/	/
O=C1Nc2ccc(S(=O)(=O)NCc3ccccn3)c3cccc1c23	/	/	47	/	18	/	/
Cc1nc2c(C(=O)NCc3ccccc3Cl)c[nH]n2c(=O)c1Cl	3	13	13	12	56*	/	/	NS3 helicase cf=46*;DNA FID counter=6
COC(=O)Cc1c(C)c2ccc(OCC(C)=O)c(C)c2oc1=O	6	5	9	-4	15	/	/
CCc1ccc(/C=C2/SC(=S)N(CCCC(=O)Nc3ccccc3C(=O)O)C2=O)cc1	-5	-15	10	2	1	/	/
Nc1c(O)ccc2c1C(=O)c1ccccc1C2=O	9	40*	-151	-155	43*	/	/	NS3 helicase cf=11;DNA FID counter=27;ZTA inh confirm=35*;EBNA-1 counter=6
CCOC(=O)CC(NC(=O)C1c2ccccc2Oc2ccccc21)c1ccccc1Cl (stereo not drawn)	102*	-6	14	-5	3	4	-21
N#C/C(=C/c1ccc(-c2cc(C(=O)O)cc(C(=O)O)c2)o1)c1nc2ccccc2s1	-5	61*	/	-4	36*	/	/	NS3 helicase cf=82*;DNA FID counter=-15;ZTA inh confirm=25;EBNA-1 counter=-1
O=C(CSc1nc2nc(-c3cccs3)cc(C(F)(F)F)c2c(=O)[nH]1)C(F)(F)F	-13	-10	29	-1	4	/	/
CC(=O)c1c(C)[nH]c(C(=O)Nc2cccc(C(F)(F)F)c2)c1C	-7	4	-17	1	24	/	/
Cc1cc(C(=O)O)ccc1-n1c(C)ccc1C	23	55*	/	-9	78*	/	/	NS3 helicase cf=90*;DNA FID counter=-26;ZTA inh confirm=57*;EBNA-1 counter=9
CC(C)CC(=O)Nc1ccc(C(=O)COC(=O)C2CC(=O)N(Cc3ccccc3)C2)cc1 (stereo not drawn)	/	3	/	/	/	/	/
CCOC(=O)C1Nc2ccc(C(=O)O)cc2C2C=CCC12 (stereo not drawn)	5	60*	25	0	54*	/	/	NS3 helicase cf=67*;DNA FID counter=-16;ZTA inh confirm=23;EBNA-1 counter=-13
COc1ccc(-c2cc(C(=O)Nc3c(C)nn(Cc4ccccc4Cl)c3C)no2)cc1	49*	2	8	6	1	41*	-3
COc1cc(NC(=O)c2ccccc2)c(OC)cc1NC(=O)Cc1ccc(Br)cc1	36*	8	47	9	-14	50*	1
Cc1ccc(C2/C(=C(\O)c3ccc4c(c3)OCCO4)C(=O)C(=O)N2Cc2cccnc2)cc1 (stereo not drawn)	-4	-5	10	-12	15	/	/
O=C(Nc1ccc(-c2nc3ccccc3o2)cc1)c1ccc(N2C(=O)C3C4C=CC(C4)C3C2=O)cc1 (stereo not drawn)	103*	28	44	4	-5	112*	17
C/C=C/C(=O)Nc1cccc(C2=NOC3(C2)C[C@H](C(N)=O)N(C(=O)/C=C/C)C3)c1 (stereo partly drawn)	5	-3	4	1	/	/	/
CCN(CC(=O)Nc1c(F)cccc1F)C(=O)c1cccc(S(=O)(=O)N2CCCCCC2)c1	/	13	/	/	/	/	/
SMILES	EBNA-1 inhibitor	ZTA counter	SUMO HTRF inh	HCV core dimer	HCV NS3 hel inh	EBNA-1 confirm	ZTA counter trip	others
CCOC(=O)CN(C(=O)CSc1nnc2c(n1)[nH]c1ccccc12)c1ccccc1	40*	4	0	18	4	-6	-6
O=C(C1CCC(CNS(=O)(=O)c2cccs2)CC1)N1CCN(c2ccc(Cl)cc2)CC1 (stereo not drawn)	14	8	-9	21	-19	/	/
C#CCOCCOCCOCCNc1nc(N2CCN(C(=O)CCCCCCCCCCNC(=O)[C@H]([C@@H](C)CC)n3cc(CCCCCN)nn3)CC2)nc(N2CCN(C(=O)CCCCCCCCCCNC(=O)[C@H](CCCCN)n3cc(CCCC(=O)O)nn3)CC2)n1	3	29	/	-17	/	/	/
COc1ccccc1Cn1c(-c2ccco2)nc2nc3ccccc3nc21	0	-11	/	8	10	/	/
Cn1c(CCN2CCN(c3ccccn3)CC2)nc2cc(NC(=O)COc3ccc([N+](=O)[O-])cc3)ccc21	2	38*	12	7	38*	/	/	NS3 helicase cf=9;DNA FID counter=10;ZTA inh confirm=21;EBNA-1 counter=-1
CN=C1SC(CC(=O)Nc2c(C)cccc2C)C(=O)N1/N=C/c1cccs1 (stereo not drawn)	36*	4	-5	7	-17	5	-5
C/C(CCc1ccco1)=N\NC(=O)CNc1cccc2ccccc12	3	-8	66	6	4	/	/
O=C(O)c1cccc(-n2cccc2/C=C/[N+](=O)[O-])c1	-4	56*	20	0	41*	/	/	NS3 helicase cf=41*;DNA FID counter=13;ZTA inh confirm=16;EBNA-1 counter=-8
CCN1C(=O)[C@H]2[C@@H](c3ccc(Cl)cc3)N3C(=O)CN(CC4CC4)C(=O)[C@@]3(C)[C@H]2C1=O	10	11	10	6	-22	/	/
CCS(=O)(=O)C1=NN2C(=N)/C(=C\c3ccc(OCCOc4cccc(OC)c4)c(OC)c3)C(=O)N=C2S1	11	-10	6	33	46*	/	/	NS3 helicase cf=63*;DNA FID counter=13
O=C(CN(c1ccccc1)S(=O)(=O)c1ccc(Cl)cc1)Nc1cccnc1	-3	-3	-2	-6	-3	/	/
COc1ccccc1/C=C1\SC(=S)N(NS(=O)(=O)c2ccc(C)cc2)C1=O	31*	-2	10	5	41*	-1	12	NS3 helicase cf=71*;DNA FID counter=-12
CC(=O)c1cccc(N2C(=NC(=O)C3CCCCC3)SC3CS(=O)(=O)CC32)c1 (stereo not drawn)	-9	-14	3	-1	5	/	/
O=C1C(=Cc2ccc(Br)o2)C(=O)c2ccccc21	2	52*	22	9	45*	/	/	NS3 helicase cf=85*;DNA FID counter=28;ZTA inh confirm=51*;EBNA-1 counter=13

Bioassay records from PubChem.
